Assays:
Assay type in all cases: functional
Design in all cases: scale not given: the % may be the effect or the level left
[1] = system: SR; test: Growth inhibition of human SR cells assessed tumor cell growth at 10^-5 M
Method in brief: (§1)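 Single-dose screen at 10^-5 M across the 60 human tumor cell line panel, run to NCI standards. The value is the percent growth of each cell line in the presence of compound. Compounds active at this dose moved on to five-concentration testing (10^-4 to 10^-8 M).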

[2] = system: OVCAR-3; test: Growth inhibition of human OVCAR3 cells assessed tumor cell growth at 10^-5 M
Method in brief: (§2)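 NCI 60-human-tumor-cell-line panel screen. Each compound was tested at a single concentration of 10^-5 M, and percent growth of tumor cells was recorded for each cell line. Growth inhibition was expressed from these percent-growth values.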

[3] = system: HT-29; test: Growth inhibition of human HT-29 cells assessed tumor cell growth at 10^-5 M; method in brief: as §2
[4] = system: SNB-19; test: Growth inhibition of human SNB19 cells assessed tumor cell growth at 10^-5 M; method in brief: as §1
[5] = system: A498; test: Growth inhibition of human A498 cells assessed tumor cell growth at 10^-5 M; method in brief: as §2
[6] = system: HOP-62; test: Growth inhibition of human HOP62 cells assessed tumor cell growth at 10^-5 M; method in brief: as §2
[7] = system: A549; test: Growth inhibition of human A549 cells assessed tumor cell growth at 10^-5 M; method in brief: as §2
[8] = system: ACHN; test: Growth inhibition of human ACHN cells assessed tumor cell growth at 10^-5 M; method in brief: as §2
[9] = system: NCI-H226; test: Growth inhibition of human NCI-H226 cells assessed tumor cell growth at 10^-5 M; method in brief: as §2
[10] = system: MDA-MB-231; test: Growth inhibition of human MDA-MB-231 cells assessed tumor cell growth at 10^-5 M; method in brief: as §2
[11] = system: KM12; test: Growth inhibition of human KM12 cells assessed tumor cell growth at 10^-5 M; method in brief: as §2
[12] = system: SK-MEL-2; test: Growth inhibition of human SK-MEL-2 cells assessed tumor cell growth at 10^-5 M; method in brief: as §2
[13] = system: COLO 205; test: Growth inhibition of human COLO205 cells assessed tumor cell growth at 10^-5 M; method in brief: as §2
[14] = system: OVCAR-5; test: Growth inhibition of human OVCAR5 cells assessed tumor cell growth at 10^-5 M; method in brief: as §2
[15] = system: SF-539; test: Growth inhibition of human SF539 cells assessed tumor cell growth at 10^-5 M; method in brief: as §2
[16] = system: SF-268; test: Growth inhibition of human SF268 cells assessed tumor cell growth at 10^-5 M; method in brief: as §2
[17] = system: UO-31; test: Growth inhibition of human UO31 cells assessed tumor cell growth at 10^-5 M; method in brief: as §1
[18] = system: T47D; test: Growth inhibition of human T47D cells assessed tumor cell growth at 10^-5 M; method in brief: as §1
[19] = Growth inhibition of human Hs 578T cells assessed tumor cell growth at 10^-5 M; method in brief: as §2
[20] = system: SN12C; test: Growth inhibition of human SN12C cells assessed tumor cell growth at 10^-5 M; method in brief: as §2
[21] = system: MCF7; test: Growth inhibition of human MCF7 cells assessed tumor cell growth at 10^-5 M; method in brief: as §2
[22] = system: NCI-H23; test: Growth inhibition of human NCI-H23 cells assessed tumor cell growth at 10^-5 M; method in brief: as §2
[23] = system: M14; test: Growth inhibition of human M14 cells assessed tumor cell growth at 10^-5 M; method in brief: as §2
[24] = system: SNB-75; test: Growth inhibition of human SNB75 cells assessed tumor cell growth at 10^-5 M; method in brief: as §1
[25] = system: IGROV-1; test: Growth inhibition of human IGROV1 cells assessed tumor cell growth at 10^-5 M; method in brief: as §2
[26] = system: RXF 393; test: Growth inhibition of human RXF393 cells assessed tumor cell growth at 10^-5 M; method in brief: as §2
[27] = system: PC-3; test: Growth inhibition of human PC3 cells assessed tumor cell growth at 10^-5 M; method in brief: as §2
[28] = system: SF-295; test: Growth inhibition of human SF295 cells assessed tumor cell growth at 10^-5 M; method in brief: as §2
[29] = system: NCI/ADR-RES; test: Growth inhibition of human NCI/ADR-RES cells assessed tumor cell growth at 10^-5 M; method in brief: as §2
[30] = system: NCI-H460; test: Growth inhibition of human NCI-H460 cells assessed tumor cell growth at 10^-5 M; method in brief: as §2
[31] = system: DU-145; test: Growth inhibition of human DU145 cells assessed tumor cell growth at 10^-5 M; method in brief: as §2
[32] = Growth inhibition of human […] cells assessed tumor cell growth at 10^-5 M; method in brief: as §2
[33] = system: 786-0; test: Growth inhibition of human 786-0 cells assessed tumor cell growth at 10^-5 M; method in brief: as §2
[34] = system: HCT-15; test: Growth inhibition of human HCT15 cells assessed tumor cell growth at 10^-5 M; method in brief: as §2
[35] = system: UACC-62; test: Growth inhibition of human UACC62 cells assessed tumor cell growth at 10^-5 M; method in brief: as §1
[36] = system: K562; test: Growth inhibition of human K562 cells assessed tumor cell growth at 10^-5 M; method in brief: as §2
[37] = system: EKVX; test: Growth inhibition of human EKVX cells assessed tumor cell growth at 10^-5 M; method in brief: as §2
[38] = system: OVCAR-8; test: Growth inhibition of human OVCAR8 cells assessed tumor cell growth at 10^-5 M; method in brief: as §2
[39] = system: NCI-H322M; test: Growth inhibition of human NCI-H322M cells assessed tumor cell growth at 10^-5 M; method in brief: as §2
[40] = system: CAKI-1; test: Growth inhibition of human Caki1 cells assessed tumor cell growth at 10^-5 M; method in brief: as §2
[41] = system: SK-MEL-5; test: Growth inhibition of human SK-MEL-5 cells assessed tumor cell growth at 10^-5 M; method in brief: as §2
[42] = system: NCI-H522; test: Growth inhibition of human NCI-H522 cells assessed tumor cell growth at 10^-5 M; method in brief: as §2
[43] = system: HL-60(TB); test: Growth inhibition of human HL-60(TB) cells assessed tumor cell growth at 10^-5 M
Method in brief: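 HL-60(TB), part of the 60-line panel, tested at a single concentration of 10^-5 M. The read-out is percent tumor cell growth relative to untreated growth.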

[44] = system: MOLT-4; test: Growth inhibition of human MOLT4 cells assessed tumor cell growth at 10^-5 M; method in brief: as §2
[45] = system: U-251; test: Growth inhibition of human U251 cells assessed tumor cell growth at 10^-5 M; method in brief: as §1
[46] = system: TK-10; test: Growth inhibition of human TK10 cells assessed tumor cell growth at 10^-5 M; method in brief: as §1
[47] = system: LOX IMVI; test: Growth inhibition of human LOXIMVI cells assessed tumor cell growth at 10^-5 M; method in brief: as §2
[48] = system: SW-620; test: Growth inhibition of human SW620 cells assessed tumor cell growth at 10^-5 M; method in brief: as §1
[49] = system: HCT-116; test: Growth inhibition of human HCT116 cells assessed tumor cell growth at 10^-5 M; method in brief: as §2
[50] = system: OVCAR-4; test: Growth inhibition of human OVCAR4 cells assessed tumor cell growth at 10^-5 M; method in brief: as §2
[51] = system: SK-MEL-28; test: Growth inhibition of human SK-MEL-28 cells assessed tumor cell growth at 10^-5 M; method in brief: as §2
[52] = system: Malme-3M; test: Growth inhibition of human MALME-3M cells assessed tumor cell growth at 10^-5 M; method in brief: as §2
[53] = system: MDA-MB-435; test: Growth inhibition of human MDA-MB-435 cells assessed tumor cell growth at 10^-5 M; method in brief: as §2
[54] = system: SK-OV-3; test: Growth inhibition of human SKOV3 cells assessed tumor cell growth at 10^-5 M; method in brief: as §2
[55] = system: MDA-MB-468; test: Growth inhibition of human MDA-MB-468 cells assessed tumor cell growth at 10^-5 M; method in brief: as §2

`Cc1ccc(S(=O)(=O)N2C(=O)/C(=C\c3cn(S(=O)(=O)c4ccc(C)cc4)c4ccccc34)c3ccccc32)cc1` gave an Activity [1] of 70.4%, an Activity [2] of 107.8% and an Activity [3] of 90%. It also gave an Activity [4] of 82.9%, an Activity [5] of 96.8% and an Activity [6] of 80.2%. It also gave an Activity [7] of 87.4%, an Activity [8] of 91.3% and an Activity [9] of 97.5%. It also gave an Activity [10] of 84.2%, an Activity [11] of 103.9% and an Activity [12] of 68.1%. The Activity [13] was 107.3%, the Activity [14] was 96.2% and the Activity [15] was 88%. It also gave an Activity [16] of 84.9%, an Activity [17] of 77.1% and an Activity [18] of 94.8%. It also gave an Activity [19] of 74.8%, an Activity [20] of 98.9% and an Activity [21] of 93.9%. The Activity [22] was 96.5%, the Activity [23] was 100.7% and the Activity [24] was 40.2%. It also gave an Activity [25] of 105%, an Activity [26] of 77% and an Activity [27] of 71.7%. It also gave an Activity [28] of 91.8%, an Activity [29] of 95.6% and an Activity [30] of 93.2%. For the same compound, the Activity [31] was 100%, the Activity [32] was 92.6% and the Activity [33] was 71.2%. The Activity [34] was 97.4%, the Activity [35] was 82.1% and the Activity [36] was 83.9%. For the same compound, the Activity [37] was 99.9%, the Activity [38] was 76% and the Activity [39] was 102.4%. The Activity [40] was 89.6%, the Activity [41] was 98.1% and the Activity [42] was 49.7%. The Activity [43] was 85.6%, the Activity [44] was 90.4% and the Activity [45] was 76.2%. For the same compound, the Activity [46] was 65.5%, the Activity [47] was 82.3% and the Activity [48] was 94.8%. The Activity [49] was 83.1%, the Activity [50] was 100.5% and the Activity [51] was 100.5%. For the same compound, the Activity [52] was 97.7%, the Activity [53] was 109.2% and the Activity [54] was 81%. For the same compound, the Activity [55] was 103.8%.

Source: ChEMBL document CHEMBL1811814, “Synthesis and evaluation of indole, pyrazole, chromone and pyrimidine based conjugates for tumor growth inhibitory activities--development of highly efficacious cytotoxic agents” (Eur J Med Chem, 2010)
